The source made the active and inactive calls.
What was measured:
[1] = Neurotoxicity in CF-1 mouse at 300 mg/kg, ip measured after 0.5 hrs by rotarod test; format: toxicity, organism-based; details: in vivo
Method in brief: (§1)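 Mice dosed i.p. were placed on a 1 in. knurled rod turning at 6 rpm. Toxicity was scored as failure to keep balance for at least 1 min, i.e. falling off three or more times. Results are reported as animals showing toxicity / animals tested at each time point.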

Mus musculus [2] = assay: Anticonvulsant activity in CF-1 mouse model of maximal electroshock-induced seizure assessed as suppression of tonic hind limb extension at 110 mg/kg, ip measured at 0.25 hrs post dose; format: functional, organism-based
Method in brief: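 Mice dosed i.p. and given maximal electroshock at 50 mA. Read-out is protection, reported as number protected / number tested at 0.25, 0.5, 1 and 4 h after dosing.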

Rattus norvegicus [3] = assay: Anticonvulsant activity in hippocampal kindling Sprague-Dawley rat model assessed as after discharge time at 50 mg/kg, ip administered as single dose measured after 75 mins; format: functional
Method in brief: (§2)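 Rats implanted with a hippocampal electrode and kindled with suprathreshold trains (200 µA, 10 s, 50 Hz) every 30 min for 6 h on alternate days until fully kindled. One week later they received a single i.p. dose. Seizure score (Racine scale) and afterdischarge duration were recorded at 0–135 min and compared with the control stimulus given 15 min before dosing; each animal served as its own control. Values are mean ± SEM.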

[4] = Neurotoxicity in Sprague-Dawley rat at 300 mg/kg, ip measured after 0.25 hrs by rotarod test; format: toxicity, organism-based; details: in vivo
Method in brief: (§3)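 Rat neurotoxicity after i.p. or p.o. dosing was scored as animals impaired / animals tested at each time point. For p.o. dosing, TD50 was obtained by probit analysis.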

[5] = Neurotoxicity in CF-1 mouse at 220 mg/kg, ip measured after 1 hr by rotarod test; format: toxicity, organism-based; details: in vivo; method in brief: as §1
[6] = Neurotoxicity in CF-1 mouse at 100 mg/kg, ip measured after 0.25 hrs by rotarod test; format: toxicity, organism-based; details: in vivo; method in brief: as §1
[7] = Neurotoxicity in Sprague-Dawley rat at 30 mg/kg, ip measured after 0.5 hrs by rotarod test; format: toxicity, organism-based; details: in vivo; method in brief: as §3
Rattus norvegicus [8] = assay: Anticonvulsant activity in hippocampal kindling Sprague-Dawley rat model assessed as after discharge time at 100 mg/kg, ip administered as single dose measured after 15 mins; format: functional; method in brief: as §2
Rattus norvegicus [9] = assay: Anticonvulsant activity in hippocampal kindling Sprague-Dawley rat model assessed as after discharge time at 100 mg/kg, ip administered as single dose measured after 45 mins; format: functional; method in brief: as §2
Rattus norvegicus [10] = assay: Anticonvulsant activity in hippocampal kindling Sprague-Dawley rat model assessed as after discharge time at 50 mg/kg, ip administered as single dose measured after 15 mins; format: functional; method in brief: as §2
[11] = Neurotoxicity in Sprague-Dawley rat at 30 mg/kg, ip measured after 2 hrs by rotarod test; format: toxicity, organism-based; details: in vivo; method in brief: as §3
Mus musculus [12] = assay: Anticonvulsant activity in ip dosed CF-1 mouse model of maximal electroshock-induced seizure assessed as suppression of tonic hind limb extension; format: functional; details: CF-1, ip
Rattus norvegicus [13] = assay: Anticonvulsant activity in hippocampal kindling Sprague-Dawley rat model assessed as decrease of seizure score at 100 mg/kg, ip administered as single dose measured up to 135 mins; format: functional, organism-based; method in brief: as §2
[14] = Neurotoxicity in po dosed Sprague-Dawley rat by rotarod test; format: toxicity, organism-based; details: in vivo; method in brief: as §3
Rattus norvegicus [15] = assay: Anticonvulsant activity in hippocampal kindling Sprague-Dawley rat model assessed as after discharge time at 100 mg/kg, ip administered as single dose measured after 135 mins; format: functional; method in brief: as §2
[16] = Neurotoxicity in Sprague-Dawley rat at 300 mg/kg, ip measured after 4 hrs by rotarod test; format: toxicity, organism-based; details: in vivo; method in brief: as §3

Row | SMILES | Activity [1] | Activity (Mus musculus [2]) | Time (Rattus norvegicus [3]) [s] | Activity [4] | Activity [5] | Activity [6] | Activity [7] | Time (Rattus norvegicus [8]) [s] | Time (Rattus norvegicus [9]) [s] | Time (Rattus norvegicus [10]) [s] | Activity [11] | ED50 (Mus musculus [12]) [mg/kg] | Activity (Rattus norvegicus [13]) | TD50 [14] [mg/kg] | Time (Rattus norvegicus [15]) [s] | Activity [16]
1 | CCC(O)CNC(=O)COc1c(C)cccc1C (stereo unspecified) | Toxic | – | – | – | – | – | – | – | – | – | – | – | – | – | – | –
2 | Cc1cccc(C)c1OCC(=O)N[C@H](C)CO | – | Active | 75 | Toxic | Non-Toxic | Non-Toxic | Non-Toxic | 48 | 86 | 71 | Non-Toxic | 97.9 | Active | > 500 | 76 | Toxic

— ChEMBL document CHEMBL4368872, “Synthesis and anticonvulsant activity of phenoxyacetyl derivatives of amines, including aminoalkanols and amino acids” (Medchemcomm, 2018)
